This note sets out measurements from ChEMBL document CHEMBL1154352, “Toll-like receptor 7 selective synthetic oligoribonucleotide agonists: synthesis and structure-activity relationship studies” (J Med Chem, 2009).

The source made the active and inactive calls. The rule behind the calls is not given here.

Data set [1] has as its system Splenocyte. As to the kind of experiment: Immunomodulatory activity in C57BL/6 mouse splenocytes bearing TLR7 receptor assessed as IL12 release at 100 ug/ml after 24 hrs by ELISA. The data set is classed as functional, cell-based. The procedure, abridged:
(§1)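 C57BL/6 splenocytes in RPMI 1640 with 10% FBS, penicillin/streptomycin, 2 mM L-glutamine, plated at 5 × 10^6 cells/mL; compounds in PBS added, 37 °C for 24 h. Supernatant IL-12 and IL-6 by ELISA; representative of three independent experiments.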
Background: In an ELISA, binding on a coated surface is turned into a signal by an enzyme label.

The nature of data set [2]: Metabolic stability in human serum assessed as full length product remaining after 10 mins by HPLC. Format: ADME, cell-free. As to conditions: read-out: Stability. In outline: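 About 0.5 A260 units compound in 1% human serum in PBS, 37 °C; aliquot taken at 10 min, analysed by anion-exchange HPLC for percent intact full-length product.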
Data set [3] deals with Toll-like receptor 3 (Homo sapiens) (UniProt O15455). Kind of data set: Activation of human TLR3 expressed in HEK293 assessed as induction of NF-kappaB activity reporter gene assay. Format: cell-based. On the technique in general: In a reporter assay the amount or activity of a reporter protein is the signal.
Sequence of Toll-like receptor 3 (Homo sapiens) (O15455 whole entry): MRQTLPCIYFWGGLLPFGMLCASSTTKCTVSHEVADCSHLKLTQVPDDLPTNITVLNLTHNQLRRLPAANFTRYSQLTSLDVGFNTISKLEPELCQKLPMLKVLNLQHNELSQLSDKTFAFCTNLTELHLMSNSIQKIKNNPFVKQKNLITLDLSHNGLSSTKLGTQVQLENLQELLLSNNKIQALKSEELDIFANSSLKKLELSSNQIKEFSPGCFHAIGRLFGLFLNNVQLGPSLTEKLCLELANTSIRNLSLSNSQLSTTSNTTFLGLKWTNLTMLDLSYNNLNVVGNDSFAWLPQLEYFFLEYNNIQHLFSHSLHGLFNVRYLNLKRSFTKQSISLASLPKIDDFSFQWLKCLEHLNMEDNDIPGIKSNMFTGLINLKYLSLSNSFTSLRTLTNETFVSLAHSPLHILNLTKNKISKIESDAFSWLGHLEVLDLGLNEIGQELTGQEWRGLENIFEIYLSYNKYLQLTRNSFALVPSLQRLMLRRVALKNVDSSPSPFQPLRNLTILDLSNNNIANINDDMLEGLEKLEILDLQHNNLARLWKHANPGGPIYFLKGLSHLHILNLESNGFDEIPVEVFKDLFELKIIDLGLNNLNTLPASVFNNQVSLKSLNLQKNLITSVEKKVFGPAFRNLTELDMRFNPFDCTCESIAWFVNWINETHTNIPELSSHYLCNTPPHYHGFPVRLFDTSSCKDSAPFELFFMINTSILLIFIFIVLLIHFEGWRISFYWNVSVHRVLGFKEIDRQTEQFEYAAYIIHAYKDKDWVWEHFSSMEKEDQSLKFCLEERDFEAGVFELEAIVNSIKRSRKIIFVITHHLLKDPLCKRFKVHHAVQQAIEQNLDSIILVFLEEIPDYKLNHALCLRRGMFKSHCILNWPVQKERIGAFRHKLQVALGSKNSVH
Data set [4] relates to PBMC. Kind of data set: Immunomodulatory activity in human PBMC assessed as induction of TNFalpha at 100 ug/ml after 24 hrs. The data set is classed as functional, cell-based. In outline: (§2)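 Human PBMCs plated at 5 × 10^6 cells/mL; compounds dissolved in PBS added at various concentrations, 37 °C for 24 h. Supernatant cytokines/chemokines quantified with human Luminex multiplex kit.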

Data set [5] relates to PBMC. Kind of data set: Immunomodulatory activity in human PBMC assessed as induction of IL12 at 100 ug/ml after 24 hrs. Format: functional, cell-based. In outline:
as §2

In data set [6] the test system is PBMC. As to the kind of experiment: Immunomodulatory activity in human PBMC assessed as induction of IFN-alpha at 100 ug/ml after 24 hrs.
Data set [7] deals with Splenocyte. As to the kind of experiment: Immunomodulatory activity in C57BL/6 mouse splenocytes bearing TLR7 receptor assessed as IL6 release at 100 ug/ml after 24 hrs by ELISA. Format: functional, cell-based. In outline: as §1
In data set [8] the target is T1, Toll-like receptor 8 (Homo sapiens) (UniProt Q9NR97).
T1 sequence (whole entry): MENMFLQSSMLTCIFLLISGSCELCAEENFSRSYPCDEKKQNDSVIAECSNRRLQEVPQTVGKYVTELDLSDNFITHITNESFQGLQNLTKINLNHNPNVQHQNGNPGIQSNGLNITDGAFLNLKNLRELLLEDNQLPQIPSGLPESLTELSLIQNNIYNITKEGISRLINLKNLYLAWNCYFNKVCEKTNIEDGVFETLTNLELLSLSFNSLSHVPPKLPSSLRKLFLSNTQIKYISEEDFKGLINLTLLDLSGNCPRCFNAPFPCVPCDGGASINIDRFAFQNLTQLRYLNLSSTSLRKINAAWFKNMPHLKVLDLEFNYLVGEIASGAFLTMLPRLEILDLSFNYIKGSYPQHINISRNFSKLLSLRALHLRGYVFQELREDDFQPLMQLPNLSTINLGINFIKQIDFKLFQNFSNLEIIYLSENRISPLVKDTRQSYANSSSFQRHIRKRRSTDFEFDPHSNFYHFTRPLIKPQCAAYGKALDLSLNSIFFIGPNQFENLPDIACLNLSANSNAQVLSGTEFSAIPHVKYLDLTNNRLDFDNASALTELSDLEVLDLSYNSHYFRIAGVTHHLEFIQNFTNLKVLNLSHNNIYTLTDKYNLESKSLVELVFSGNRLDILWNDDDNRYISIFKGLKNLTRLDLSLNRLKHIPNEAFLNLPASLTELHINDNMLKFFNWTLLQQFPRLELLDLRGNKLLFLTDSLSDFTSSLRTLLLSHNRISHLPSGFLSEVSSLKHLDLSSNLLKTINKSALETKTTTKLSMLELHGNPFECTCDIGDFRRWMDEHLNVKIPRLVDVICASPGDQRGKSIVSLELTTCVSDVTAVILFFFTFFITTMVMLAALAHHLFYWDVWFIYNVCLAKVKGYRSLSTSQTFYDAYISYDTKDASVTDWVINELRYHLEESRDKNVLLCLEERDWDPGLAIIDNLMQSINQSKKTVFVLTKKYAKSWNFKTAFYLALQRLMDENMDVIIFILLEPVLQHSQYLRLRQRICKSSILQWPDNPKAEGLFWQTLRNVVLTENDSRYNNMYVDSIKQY
Kind of data set: Activation of human TLR8 expressed in HEK293XL assessed as fold induction of NF-kappaB activity at 50 ug/ml after 18 hrs by reporter gene assay relative to control. The procedure, abridged:
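HEK293 cells stably expressing human TLR7 or TLR8, transiently transfected with SEAP reporter plasmid; medium replaced, SIMRA compounds added, 18 h incubation. Supernatant SEAP measured by QuantiBlue; expressed as fold increase in NF-κB activity over PBS control. Tabulated data at 50 μg/mL, representative of three independent experiments.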

Data set [9] concerns the target T2, Toll-like receptor 9 (Mus musculus) (UniProt Q9EQU3).
T2 sequence (whole entry): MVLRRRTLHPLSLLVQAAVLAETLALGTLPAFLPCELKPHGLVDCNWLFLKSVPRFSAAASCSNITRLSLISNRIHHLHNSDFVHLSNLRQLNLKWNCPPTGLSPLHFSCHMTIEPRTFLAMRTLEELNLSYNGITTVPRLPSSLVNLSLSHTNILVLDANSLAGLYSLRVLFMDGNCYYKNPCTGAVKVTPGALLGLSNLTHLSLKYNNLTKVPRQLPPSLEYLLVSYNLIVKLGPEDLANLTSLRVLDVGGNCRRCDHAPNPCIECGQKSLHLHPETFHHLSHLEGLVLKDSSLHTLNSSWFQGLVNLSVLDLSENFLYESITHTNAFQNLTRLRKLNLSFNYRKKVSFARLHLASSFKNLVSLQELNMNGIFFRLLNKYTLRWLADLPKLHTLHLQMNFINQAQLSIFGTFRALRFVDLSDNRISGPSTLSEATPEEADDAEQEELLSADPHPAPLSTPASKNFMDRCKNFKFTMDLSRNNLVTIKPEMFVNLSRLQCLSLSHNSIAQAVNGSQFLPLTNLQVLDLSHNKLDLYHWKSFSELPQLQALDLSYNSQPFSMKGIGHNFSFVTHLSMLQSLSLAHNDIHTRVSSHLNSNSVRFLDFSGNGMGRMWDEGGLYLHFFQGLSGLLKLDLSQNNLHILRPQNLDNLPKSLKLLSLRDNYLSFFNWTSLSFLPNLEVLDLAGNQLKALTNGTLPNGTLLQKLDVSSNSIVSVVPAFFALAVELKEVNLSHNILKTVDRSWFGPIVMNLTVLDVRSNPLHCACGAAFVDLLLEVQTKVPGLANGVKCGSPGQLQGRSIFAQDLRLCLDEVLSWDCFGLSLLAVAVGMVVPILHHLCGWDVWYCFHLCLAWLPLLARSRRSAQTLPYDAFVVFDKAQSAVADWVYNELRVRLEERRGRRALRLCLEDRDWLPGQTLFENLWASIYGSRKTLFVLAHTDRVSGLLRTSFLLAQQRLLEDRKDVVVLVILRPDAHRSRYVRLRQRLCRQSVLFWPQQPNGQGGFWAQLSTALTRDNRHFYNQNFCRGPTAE
Kind of data set: Activation of mouse TLR9 expressed in HEK293 assessed as induction of NF-kappaB activity reporter gene assay. The data set is classed as cell-based.

`Nc1ccn([C@@H]2O[C@H](COP(=O)(S)O[C@H]3[C@@H](O)[C@H](n4cnc5c(N)ncnc54)O[C@@H]3CO)[C@@H](OP(=O)(S)OC[C@H]3O[C@@H](n4ccc(=O)[nH]c4=O)[C@H](O)[C@@H]3OP(=O)(S)OC[C@H]3O[C@@H](n4ccc5c(=O)[nH]c(N)nc54)[C@H](O)[C@@H]3OP(=O)(S)OC[C@H]3O[C@@H](n4ccc(N)nc4=O)[C@H](O)[C@@H]3OP(=O)(S)OC[C@H]3O[C@@H](n4ccc5c(=O)[nH]c(N)nc54)[C@H](O)[C@@H]3OP(=O)(S)OC[C@H]3O[C@@H](n4cnc5c(N)ncnc54)[C@H](O)[C@@H]3OP(=O)(S)OC[C@H]3O[C@@H](n4ccc5c(=O)[nH]c(N)nc54)[C@H](O)[C@@H]3OP(=O)(S)OC[C@H]3O[C@@H](n4ccc(N)nc4=O)[C@H](O)[C@@H]3OP(=O)(S)OC[C@H]3O[C@@H](n4ccc(=O)[nH]c4=O)[C@H](O)[C@@H]3OP(=O)(S)OC[C@H]3O[C@@H](n4ccc(=O)[nH]c4=O)[C@H](O)[C@@H]3OP(=O)(S)OCC(O)COP(=O)(S)O[C@H]3[C@@H](O)[C@H](n4ccc(=O)[nH]c4=O)O[C@@H]3COP(=O)(S)O[C@H]3[C@@H](O)[C@H](n4ccc(=O)[nH]c4=O)O[C@@H]3COP(=O)(S)O[C@H]3[C@@H](O)[C@H](n4ccc(N)nc4=O)O[C@@H]3COP(=O)(S)O[C@H]3[C@@H](O)[C@H](n4ccc5c(=O)[nH]c(N)nc54)O[C@@H]3COP(=O)(S)O[C@H]3[C@@H](O)[C@H](n4cnc5c(N)ncnc54)O[C@@H]3COP(=O)(S)O[C@H]3[C@@H](O)[C@H](n4ccc5c(=O)[nH]c(N)nc54)O[C@@H]3COP(=O)(S)O[C@H]3[C@@H](O)[C@H](n4ccc(N)nc4=O)O[C@@H]3COP(=O)(S)O[C@H]3[C@@H](O)[C@H](n4ccc5c(=O)[nH]c(N)nc54)O[C@@H]3COP(=O)(S)O[C@H]3[C@@H](O)[C@H](n4ccc(=O)[nH]c4=O)O[C@@H]3COP(=O)(S)O[C@H]3[C@@H](O)[C@H](n4ccc(N)nc4=O)O[C@@H]3COP(=O)(S)O[C@H]3[C@@H](O)[C@H](n4cnc5c(N)ncnc54)O[C@@H]3CO)[C@H]2O)c(=O)n1` (stereo partly drawn): the result in the data set with Splenocyte [1] and in the data set on Splenocyte [7] was Active. In [2], the remaining at 10 min came to 71%. Moreover, the outcome in data set [3] and in [9] was inactive. Also, the Activity in the data set with PBMC [4] was 43.5 pg/mL; in the data set with PBMC [5] it was 487 pg/mL. Further, the IFN-alpha in the data set on PBMC [6] is 131 pg/mL. The fold change (FC) in [8] was found to be 1.7.
Take `Nc1ccn([C@@H]2O[C@H](COP(=O)(S)O[C@H]3[C@@H](O)[C@H](n4cnc5c(N)ncnc54)O[C@@H]3CO)[C@@H](OP(=O)(S)OC[C@H]3O[C@@H](n4ccc(=O)[nH]c4=O)[C@H](O)[C@@H]3OP(=O)(S)OC[C@H]3O[C@@H](n4ccc(=O)[nH]c4=O)[C@H](O)[C@@H]3OP(=O)(S)OC[C@H]3O[C@@H](n4ccc5c(=O)[nH]c(N)nc54)[C@H](O)[C@@H]3OP(=O)(S)OC[C@H]3O[C@@H](n4cnc5c(N)ncnc54)[C@H](O)[C@@H]3OP(=O)(S)OC[C@H]3O[C@@H](n4ccc(N)nc4=O)[C@H](O)[C@@H]3OP(=O)(S)OC[C@H]3O[C@@H](n4ccc5c(=O)[nH]c(N)nc54)[C@H](O)[C@@H]3OP(=O)(S)OC[C@H]3O[C@@H](n4cnc5c(N)ncnc54)[C@H](O)[C@@H]3OP(=O)(S)OC[C@H]3O[C@@H](n4ccc(=O)[nH]c4=O)[C@H](O)[C@@H]3OP(=O)(S)OC[C@H]3O[C@@H](n4ccc(=O)[nH]c4=O)[C@H](O)[C@@H]3OP(=O)(S)OCC(O)COP(=O)(S)O[C@H]3[C@@H](O)[C@H](n4ccc(=O)[nH]c4=O)O[C@@H]3COP(=O)(S)O[C@H]3[C@@H](O)[C@H](n4ccc(=O)[nH]c4=O)O[C@@H]3COP(=O)(S)O[C@H]3[C@@H](O)[C@H](n4cnc5c(N)ncnc54)O[C@@H]3COP(=O)(S)O[C@H]3[C@@H](O)[C@H](n4ccc5c(=O)[nH]c(N)nc54)O[C@@H]3COP(=O)(S)O[C@H]3[C@@H](O)[C@H](n4ccc(N)nc4=O)O[C@@H]3COP(=O)(S)O[C@H]3[C@@H](O)[C@H](n4cnc5c(N)ncnc54)O[C@@H]3COP(=O)(S)O[C@H]3[C@@H](O)[C@H](n4ccc5c(=O)[nH]c(N)nc54)O[C@@H]3COP(=O)(S)O[C@H]3[C@@H](O)[C@H](n4ccc(=O)[nH]c4=O)O[C@@H]3COP(=O)(S)O[C@H]3[C@@H](O)[C@H](n4ccc(=O)[nH]c4=O)O[C@@H]3COP(=O)(S)O[C@H]3[C@@H](O)[C@H](n4ccc(N)nc4=O)O[C@@H]3COP(=O)(S)O[C@H]3[C@@H](O)[C@H](n4cnc5c(N)ncnc54)O[C@@H]3CO)[C@H]2O)c(=O)n1` (stereo partly drawn): the outcome in the data set on Splenocyte [1] and in the data set with Splenocyte [7] was Active. Further, the remaining at 10 min in data set [2] came out at 86%. The outcome in [3] and in [9] was inactive. The values for the Activity in the data set on PBMC [4] and in the data set with PBMC [5] were 115 pg/mL and 394 pg/mL, respectively. Besides, the IFN-alpha in the data set with PBMC [6] amounted to 233 pg/mL. The fold change (FC) in data set [8] was 2.1.
